In ChEMBL document CHEMBL2434876, “Design, synthesis and biological evaluation of 2-substituted quinolines as potential antileishmanial agents” (Eur J Med Chem, 2013):
Active and inactive are the calls of the source. No cut-off for these calls is given here.

What was measured:
Leishmania donovani [1] = assay: Antileishmanial activity against Leishmania donovani MHOM/IN/80/Dd8 amastigotes infected in mouse J774A1 cells assessed as parasite growth inhibition after 72 hrs by luciferase reporter gene assay; type: functional, organism-based; conditions: MHOM/IN/80/Dd8, J774.A1, 72 h
Outline: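 J774A.1 macrophages (4 x 10^3/well) in RPMI-1640 with 10% FCS for 24 h, then infected with stationary-phase luciferase-expressing promastigotes (4 x 10^4/well). Non-internalized parasites washed off after 24 h. Compounds given as 7-point serial dilution from 100 µM for 72 h at 37°C. Steady-Glo luminescence read; IC50 from four-parameter Hill fit, mean of two independent experiments.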

[2] = Selectivity index, ratio of CC50 for African green monkey Vero cells to IC50 for Leishmania donovani MHOM/IN/80/Dd8 amastigotes; type: functional
Outline: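 Selectivity index is Vero CC50 divided by IC50 against intracellular L. donovani amastigotes in J774A.1 cells, each measured over 72 h.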

[3] = Drug metabolism in human liver microsomes at 1 uM after 30 mins by LC-MS/MS analysis; type: ADME, Microsome; conditions: read-out: Drug metabolism
Outline: (§1)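 Liver microsomes (1 mg/mL protein) in sodium phosphate buffer pH 7.4 with 5 mM NADPH, preincubated 10 min at 37°C. Test compound taken from a 200 µM acetonitrile:DMSO (96:4) stock. Samples analysed by LC/MS/MS as analyte/internal standard peak-area ratio. Percent metabolized at 30 min relative to 0 min; NADPH-free controls run in parallel.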

[4] = Cytotoxicity against African green monkey Vero cells after 72 hrs by MTT assay; type: cell-based; conditions: chlorocebus sabaeus
Outline: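 Exponentially growing Vero cells (1 x 10^5/well) exposed 72 h at 37°C, 5% CO2, to 7-point threefold dilutions from 400 µM (DMSO stocks diluted in medium), with DMSO vehicle controls. MTT added for 2 h, formazan dissolved in DMSO, absorbance read at 544 nm. CC50 is the concentration halving viability versus medium-only cells; mean of two independent experiments.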

[5] = Drug metabolism in mouse liver microsomes at 1 uM after 30 mins by LC-MS/MS analysis; type: ADME, Microsome; conditions: read-out: Drug metabolism; outline: as §1
[6] = Drug metabolism in hamster liver microsomes at 1 uM after 30 mins by LC-MS/MS analysis; type: ADME, Microsome; conditions: cricetinae, read-out: Drug metabolism; outline: as §1
Leishmania donovani [7] = assay: Antileishmanial activity against Leishmania donovani MHOM/IN/80/Dd8 amastigotes infected in golden hamster assessed as parasite growth inhibition at 50 mg/kg, po bid for 5 days measured on day 7 by Giemsa staining assay; type: functional
Outline: (§2)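 Inbred golden hamsters, 40-45 g, infected intracardially with 1 x 10^7 L. donovani amastigotes. Animals with +1 spleen biopsy grade (5-15 amastigotes/100 nuclei) were randomized, 5-6 per group. Dosing in distilled water/PBS began 48 h after biopsy and ran 5 consecutive days. Post-treatment spleen biopsy on day 7, Giemsa count; percent inhibition corrected for initial count and untreated-control increase.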

[8] = Cmax in Swiss Albino mouse at 10 mg/kg, iv by LC-MS/MS analysis; type: ADME, organism-based; parameters: dose 10 mg/kg, route intravenous; conditions: in vivo
Outline: (§3)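 Male Swiss Albino mice, 8-12 weeks, 30-40 g, fasted 4 h pre-dose and fed 4 h post-dose. Parallel groups: 10 mg/kg IV tail-vein bolus or 50 mg/kg oral gavage. Sparse sampling, 3 mice per time point, from 0.083 (IV only) to 24 h. K2EDTA plasma analysed by LC-MS/MS (calibration 1–1000 ng/mL). Non-compartmental parameters; bioavailability from dose-normalized AUC ratio versus IV.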

[9] = Metabolic stability in plasma (unknown origin); type: ADME, cell-free
[10] = Elimination half life in Swiss Albino mouse at 10 mg/kg, iv by LC-MS/MS analysis; type: ADME, organism-based; parameters: dose 10 mg/kg, route intravenous; conditions: in vivo, read-out: beta t1/2 (converted); outline: as §3
[11] = Metabolic stability in whole blood (unknown origin); type: ADME, tissue-based
[12] = AUClast in Swiss Albino mouse at 50 mg/kg, po by LC-MS/MS analysis; type: ADME, organism-based; parameters: time 0 - last, dose 50 mg/kg, route oral; conditions: plasma; outline: as §3
[13] = Tmax in Swiss Albino mouse at 50 mg/kg, po by LC-MS/MS analysis; type: ADME, organism-based; parameters: dose 50 mg/kg, route oral; conditions: in vivo; outline: as §3
[14] = Plasma clearance in Swiss Albino mouse at 10 mg/kg, iv by LC-MS/MS analysis; type: ADME, organism-based; parameters: dose 10 mg/kg, route intravenous; outline: as §3
Leishmania donovani [15] = assay: Antileishmanial activity against Leishmania donovani MHOM/IN/80/Dd8 amastigotes infected in golden hamster assessed as parasite growth inhibition at 50 mg/kg, ip qd for 5 days measured on day 7 by Giemsa staining assay; type: functional; outline: as §2
[16] = Cmax in Swiss Albino mouse at 50 mg/kg, po by LC-MS/MS analysis; type: ADME, organism-based; parameters: dose 50 mg/kg, route oral; conditions: in vivo; outline: as §3
[17] = Oral bioavailability in Swiss Albino mouse at 50 mg/kg by LC-MS/MS analysis; type: ADME, organism-based; conditions: in vivo; outline: as §3
[18] = AUClast in Swiss Albino mouse at 10 mg/kg, iv by LC-MS/MS analysis; type: ADME, organism-based; parameters: time 0 - last, dose 10 mg/kg, route intravenous; conditions: plasma; outline: as §3
[19] = Volume of distribution at steady state in Swiss Albino mouse at 10 mg/kg, iv by LC-MS/MS analysis; type: ADME, organism-based; parameters: dose 10 mg/kg, route intravenous; conditions: in vivo, read-out: Vdss; outline: as §3
[20] = AUC (infinity) in Swiss Albino mouse at 10 mg/kg, iv by LC-MS/MS analysis; type: ADME, organism-based; parameters: time infinity, dose 10 mg/kg, route intravenous; conditions: plasma; outline: as §3
[21] = Tmax in Swiss Albino mouse at 10 mg/kg, iv by LC-MS/MS analysis; type: ADME, organism-based; parameters: dose 10 mg/kg, route intravenous; conditions: in vivo; outline: as §3
Leishmania donovani [22] = assay: Antileishmanial activity against Leishmania donovani MHOM/IN/80/Dd8 amastigotes infected in golden hamster assessed as parasite growth inhibition at 50 mg/kg, ip bid for 5 days measured on day 7 by Giemsa staining assay; type: functional; conditions: MHOM/IN/80/Dd8, ip, route intraperitoneal, read-out: GI; outline: as §2
[23] = Solubility of the compound; type: physicochemical
Leishmania donovani [24] = assay: Antileishmanial activity against Leishmania donovani MHOM/IN/80/Dd8 amastigotes infected in golden hamster assessed as parasite growth inhibition at 30 mg/kg, po qd for 5 days measured on day 7 by Giemsa staining assay; type: functional; conditions: read-out: GI; outline: as §2

SMILES | metabolised at 0.5 h, 1 µM [3] [%] | metabolised at 0.5 h, 1 µM [5] [%] | metabolised at 0.5 h, 1 µM [6] [%] | IC50 (Leishmania donovani [1]) [µM] | Ratio CC50/IC50 [2] | CC50 at 72 h [4] [µM] | also measured
OC/C=C/c1cc(-c2cccc(F)c2)c2cc(Cl)c(F)cc2n1 | 25 | 40 | 59 | 1.79 | 12.08 | 21.6 | –
OC/C=C/c1cc(N2CCOCC2)c2cc(Cl)ccc2n1 | 43 | 56 | 88 | 4.4 | 10.65 | 46.9 | –
CN(C)c1cc(/C=C/CO)nc2cc(F)c(Cl)cc12 | – | – | – | 23 | 1.8 | 41.6 | –
OC/C=C/c1cc(N2CCOCC2)c2cc(Cl)c(F)cc2n1 [listing 1 of 2 here] | – | – | – | – | – | – | inhibition in vivo at 50 mg/kg (Leishmania donovani [7]; read-out: GI): 84.3%
O=C(O)/C=C/c1ccc2ccccc2n1 | – | – | – | 50.2 | >7.96 | > 400 | –
OCC#Cc1ccc2ccccc2n1 | 22 | 99 | – | 10.7 | 2.45 | 26.2 | –
FC/C=C/c1ccc2ccccc2n1 | 100 | 100 | – | 6.68 | 5.77 | 38.6 | solubility [23]: > 1000 µg/mL
COc1cc2nc(/C=C/CO)cc(N3CCOCC3)c2cc1Cl | 31 | 44 | 86 | 3.72 | 13.92 | 51.8 | –
CCCCCCCCCCCCCCCCOP(=O)([O-])OCC[N+](C)(C)C [MILTEFOSINE] | – | – | – | – | 6.27 | 52.7 | inhibition in vivo at 30 mg/kg (Leishmania donovani [24]): 96.5%
OC/C=C/c1ccc2c(F)c(Cl)ccc2n1 | – | – | – | 4.1 | 4.76 | 19.5 | –
OC/C=C/c1cc(N2CCCCC2)c2cc(Cl)c(F)cc2n1 | 39 | 81 | 100 | 2.84 | 7.86 | 22.3 | –
COc1ccc2nc(/C=C/CO)ccc2c1 | – | – | – | 32.4 | 1.42 | 45.9 | –

Second part, led by results:

metabolised at 0.5 h, 1 µM [3] [%] | metabolised at 0.5 h, 1 µM [5] [%] | metabolised at 0.5 h, 1 µM [6] [%] | SMILES | IC50 (Leishmania donovani [1]) [µM] | Ratio CC50/IC50 [2] | CC50 at 72 h [4] [µM] | also measured
44 | 97 | – | NC(=O)/C=C/c1ccc2ccccc2n1 | 20.4 | 3.74 | 76.3 | –
25 | 83 | – | OC/C=C/c1cc(-c2ccc(F)cc2)c2cc(Cl)ccc2n1 | 1.57 | 20.71 | 32.5 | –
17 | 50 | 99 | CC1CN(c2cc(/C=C/CO)nc3cc(F)c(Cl)cc23)CC(C)O1 (stereo not drawn) | 4.75 | 8.97 | 41.3 | –
100 | 100 | – | N#C/C=C/c1ccc2ccccc2n1 | 28.6 | 5.41 | 155 | –
50 | 60 | – | OC/C=C/c1ccc2cc(Cl)c(F)cc2n1 | 14.3 | 5.54 | 79.6 | –
25 | 51 | 53 | OC/C=C/c1cc(-c2ccc(F)cc2)c2cc(Cl)c(F)cc2n1 | 1.43 | – | 24.6 | –
76 | 100 | – | OC/C=C/c1ccc2cc(F)ccc2n1 | 17.9 | 2.86 | 51.2 | –
14 | 30 | 23 | COc1ccc(-c2cc(/C=C/CO)nc3cc(F)c(Cl)cc23)cc1 | 1.2 | 22.26 | 26.8 | growth inhibition (GI) (Leishmania donovani [7]): inactive
27 | 27 | 89 | CN1CCN(c2cc(/C=C/CO)nc3cc(F)c(Cl)cc23)CC1 | 5.88 | 7.58 | 44.6 | –
35 | 45 | 66 | OC/C=C/c1cc(N2CCOCC2)c2cc(Cl)c(F)cc2n1 [listing 2 of 2 here] | 0.22 | 187.5 | 41.2 | Cmax [8]: 2230 ng/mL; Stability [9]: Stable; half-life [10]: 28.2 min; Stability [11]: Unstable; AUC(0-t) [12]: 6.88 ng·h/mL; Tmax [13]: 15 min; clearance [14]: 865 mL/min/kg; inhibition in vivo at 50 mg/kg (Leishmania donovani [15]; MHOM/IN/80/Dd8, ip, route intraperitoneal, read-out: GI): 25.4%; Cmax [16]: 19.7 ng/mL; bioavailability [17]: 0.7%; AUC(0-t) [18]: 193 ng·h/mL; Vd [19]: 7.54 L/kg; AUC(0-inf) [20]: 193 ng·h/mL; Tmax [21]: 4.8 min; inhibition in vivo at 50 mg/kg (Leishmania donovani [22]): 77.2%
87 | 100 | – | OC/C=C/c1ccc2cc(Cl)ccc2n1 | 0.86 | 33.59 | 28.9 | –
98 | 100 | – | CCCc1ccc2ccccc2n1 | > 100 | <1.25 | 126 | –
8 | 34 | – | COc1ccc(-c2cc(/C=C/CO)nc3ccc(Cl)cc23)cc1 | 0.22 | 168.72 | 37.1 | –
27 | 33 | 94 | OC/C=C/c1cc(Oc2ccc(F)cc2)c2cc(Cl)ccc2n1 | 1.96 | 18.07 | 35.4 | –
96 | 100 | – | OC/C=C/c1ccc2ccccc2n1 | 10 | 3.17 | 31.9 | growth inhibition (GI) (Leishmania donovani [15]): inactive
